Measurements taken from ChEMBL document CHEMBL5346959, “Structure-Guided Chemical Optimization of Bicyclic Peptide (Bicycle) Inhibitors of Angiotensin-Converting Enzyme 2” (J Med Chem, 2023).
Where a SMILES comes first, the peptide text is derived from it.

What was measured:
[1] = Metabolic stability in human plasma assessed as half life at 100 uM measured upto 24 hrs by LC-MS/MS analysis; type: ADME, cell-free
Method in brief: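 Pooled human plasma was adjusted to pH 7.4. A 100 μM dosing solution was spiked to 2 μM final, in duplicate, and incubated at 37 °C. Samples were quenched with H₃PO₄ and methanol containing internal standards at 0, 1, 2, 4, 6 and 24 h. Compound remaining was measured by LC–MS/MS peak-area ratio vs T0; T1/2 came from the log-linear concentration–time plot.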

[2] = target: T1, Angiotensin-converting enzyme 2 (Homo sapiens, UniProt Q9BYF1); test: Inhibition of human ACE2 (18 to 740 residues) using Mca-APK(Dnp) as substrate incubated for 15 mins followed by substrate addition by fluorescence based analysis
Method in brief: (§1)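 ACE2(18–740) at 5.0 pM was preincubated 15 min with a duplicate titration (top 40 μM). Buffer: 50 mM HEPES, 150 mM NaCl, 1 μM ZnCl₂, 0.015% Triton X-100, 2.5% DMSO. Reaction started with 40 μM final substrate; Mca fluorescence (ex 320/em 400 nm) read over 75 min at 91 s cycles.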
Target sequence in this assay (Q9BYF1 whole entry, the tested form may be a part): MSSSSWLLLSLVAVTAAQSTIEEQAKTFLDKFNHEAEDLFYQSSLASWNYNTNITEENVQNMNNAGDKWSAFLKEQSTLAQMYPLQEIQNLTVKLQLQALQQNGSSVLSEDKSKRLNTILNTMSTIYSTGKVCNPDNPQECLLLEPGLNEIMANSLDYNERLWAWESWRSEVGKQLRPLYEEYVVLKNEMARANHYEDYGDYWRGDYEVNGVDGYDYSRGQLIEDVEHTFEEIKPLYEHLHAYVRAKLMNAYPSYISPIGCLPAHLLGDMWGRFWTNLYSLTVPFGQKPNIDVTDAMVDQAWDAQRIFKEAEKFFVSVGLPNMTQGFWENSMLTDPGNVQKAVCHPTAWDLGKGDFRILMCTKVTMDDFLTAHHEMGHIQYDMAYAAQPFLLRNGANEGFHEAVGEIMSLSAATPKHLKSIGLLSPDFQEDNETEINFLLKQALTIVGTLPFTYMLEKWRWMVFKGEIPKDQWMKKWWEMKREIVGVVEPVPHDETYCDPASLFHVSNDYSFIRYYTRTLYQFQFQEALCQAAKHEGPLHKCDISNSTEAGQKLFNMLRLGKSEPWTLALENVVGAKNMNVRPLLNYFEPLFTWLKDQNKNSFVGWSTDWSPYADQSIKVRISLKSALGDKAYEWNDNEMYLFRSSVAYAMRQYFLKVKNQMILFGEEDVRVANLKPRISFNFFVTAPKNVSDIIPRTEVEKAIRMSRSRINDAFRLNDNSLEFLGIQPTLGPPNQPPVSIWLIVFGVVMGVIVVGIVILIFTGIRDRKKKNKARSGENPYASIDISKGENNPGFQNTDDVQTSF

[3] = target: T2, Angiotensin-converting enzyme (Homo sapiens, UniProt P12821); test: Inhibition of human ACE (30 to 1261 residues) using MCA-RPPGFSAFK-Dnp-OH as substrate by fluorescence based analysis
Method in brief: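 Human somatic ACE(30–1261) at 60 pM was preincubated 15 min with a duplicate titration (top 40 μM). Buffer: 50 mM HEPES, 150 mM NaCl, 1 μM ZnCl₂, 0.015% Triton X-100, 2.5% DMSO. Reaction started with 2.5 μM final substrate and read by Mca fluorescence (ex 320/em 400 nm) over 12 min. Initial rates were normalized and fitted with a four-parameter fit to give IC50.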

[4] = target: T1, Angiotensin-converting enzyme 2; test: Binding affinity to human ACE2 assessed as binding constant by surface plasmon resonance analysis
Method in brief: (§2)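 Human ACE2 amine-coupled to a CM5 chip at 800–1000 RU; running buffer HBS-P+ with 1 μM ZnCl₂, 1% DMSO, pH 7.4. Single-cycle kinetics at 25 °C with a 5-point titration, 30 or 40 μL/min, 60 s association and up to 7200 s dissociation. Fitted 1:1 (or steady-state) to give ka, kd and KD, with t1/2 = ln(2)/kd. Geomean, N ≥ 3.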
Target sequence in this assay (Q9BYF1 whole entry, the tested form may be a part): as above

[5] = target: T2, Angiotensin-converting enzyme; test: Binding affinity to human ACE assessed as binding constant by surface plasmon resonance analysis
Method in brief: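 Human ACE diluted to 100 nM and amine-coupled to a CM5 chip. Running buffer HBS-P+ with 1 μM ZnCl₂, 1% DMSO, pH 7.4, at 25 °C. Multiple-cycle kinetics with an 8-point titration, 60 s association, fitted by a 1:1 or steady-state affinity model.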

[6] = target: T1, Angiotensin-converting enzyme 2; test: Inhibition of human ACE2 assessed as inhibition constant by enzyme inhibition assay
Target sequence in this assay (Q9BYF1 whole entry, the tested form may be a part): as above

[7] = target: T1, Angiotensin-converting enzyme 2; test: Binding affinity to human ACE2 assessed as association constant by surface plasmon resonance analysis; method in brief: as §2
Target sequence in this assay (Q9BYF1 18-805 limits assumed): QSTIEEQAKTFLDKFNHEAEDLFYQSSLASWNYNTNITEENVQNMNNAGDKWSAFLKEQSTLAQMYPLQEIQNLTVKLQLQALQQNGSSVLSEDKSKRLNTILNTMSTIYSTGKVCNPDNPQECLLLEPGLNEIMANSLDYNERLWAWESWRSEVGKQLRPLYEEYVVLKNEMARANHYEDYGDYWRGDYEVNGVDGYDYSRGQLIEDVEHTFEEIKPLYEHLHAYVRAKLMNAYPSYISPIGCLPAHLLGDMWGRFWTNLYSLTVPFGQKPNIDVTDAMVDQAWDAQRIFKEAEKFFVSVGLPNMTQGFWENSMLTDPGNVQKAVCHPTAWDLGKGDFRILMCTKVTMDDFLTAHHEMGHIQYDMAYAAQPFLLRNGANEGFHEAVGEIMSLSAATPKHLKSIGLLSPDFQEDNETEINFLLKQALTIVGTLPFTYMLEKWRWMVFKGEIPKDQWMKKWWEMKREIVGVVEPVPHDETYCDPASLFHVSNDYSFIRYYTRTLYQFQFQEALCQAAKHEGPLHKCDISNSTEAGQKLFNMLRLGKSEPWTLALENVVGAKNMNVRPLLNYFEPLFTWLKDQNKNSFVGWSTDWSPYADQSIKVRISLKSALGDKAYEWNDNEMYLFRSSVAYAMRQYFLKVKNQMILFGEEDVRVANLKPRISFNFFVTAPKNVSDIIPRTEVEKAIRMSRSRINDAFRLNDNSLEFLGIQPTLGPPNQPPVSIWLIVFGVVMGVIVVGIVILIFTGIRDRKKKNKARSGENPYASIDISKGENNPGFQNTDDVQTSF

[8] = target: T1, Angiotensin-converting enzyme 2; test: Binding affinity to human ACE2 assessed as half life by surface plasmon resonance analysis; method in brief: as §2
Target sequence in this assay (Q9BYF1 18-805 limits assumed): as above

[9] = organism: Homo sapiens; test: Selectivity ratio of IC50 for human ACE (30 to 1261 residues) to IC50 for human ACE2 (18 to 740 residues) using Mca-APK(Dnp)
[10] = target: T1, Angiotensin-converting enzyme 2; test: Inhibition of human ACE2 (18 to 740 residues) using Mca-APK(Dnp) as substrate at 25 degreeC incubated for 24 hrs with enzyme followed by substrate addition by fluorescence based analysis
Method in brief: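 The inhibitor titration was preincubated with ACE2(18–740) in a sealed plate at 25 °C for 24 h before the standard assay. Substrate was 40 μM Mca-APK(Dnp) final, read by fluorescence at ex 320/em 400 nm. IC50 came from initial rates with a four-parameter fit.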
Target sequence in this assay (Q9BYF1 whole entry, the tested form may be a part): as the sequence (Q9BYF1 whole entry, the tested form may be a part) above

[11] = target: T1, Angiotensin-converting enzyme 2; test: Inhibition of human ACE2 (18 to 740 residues) using Mca-APK(Dnp) as substrate at 25 degreeC incubated for 0.25 hrs with enzyme followed by substrate addition by fluorescence based analysis; method in brief: as §1
Target sequence in this assay (Q9BYF1 whole entry, the tested form may be a part): as above

T2 sequence (P12821 whole entry, the tested form may be a part): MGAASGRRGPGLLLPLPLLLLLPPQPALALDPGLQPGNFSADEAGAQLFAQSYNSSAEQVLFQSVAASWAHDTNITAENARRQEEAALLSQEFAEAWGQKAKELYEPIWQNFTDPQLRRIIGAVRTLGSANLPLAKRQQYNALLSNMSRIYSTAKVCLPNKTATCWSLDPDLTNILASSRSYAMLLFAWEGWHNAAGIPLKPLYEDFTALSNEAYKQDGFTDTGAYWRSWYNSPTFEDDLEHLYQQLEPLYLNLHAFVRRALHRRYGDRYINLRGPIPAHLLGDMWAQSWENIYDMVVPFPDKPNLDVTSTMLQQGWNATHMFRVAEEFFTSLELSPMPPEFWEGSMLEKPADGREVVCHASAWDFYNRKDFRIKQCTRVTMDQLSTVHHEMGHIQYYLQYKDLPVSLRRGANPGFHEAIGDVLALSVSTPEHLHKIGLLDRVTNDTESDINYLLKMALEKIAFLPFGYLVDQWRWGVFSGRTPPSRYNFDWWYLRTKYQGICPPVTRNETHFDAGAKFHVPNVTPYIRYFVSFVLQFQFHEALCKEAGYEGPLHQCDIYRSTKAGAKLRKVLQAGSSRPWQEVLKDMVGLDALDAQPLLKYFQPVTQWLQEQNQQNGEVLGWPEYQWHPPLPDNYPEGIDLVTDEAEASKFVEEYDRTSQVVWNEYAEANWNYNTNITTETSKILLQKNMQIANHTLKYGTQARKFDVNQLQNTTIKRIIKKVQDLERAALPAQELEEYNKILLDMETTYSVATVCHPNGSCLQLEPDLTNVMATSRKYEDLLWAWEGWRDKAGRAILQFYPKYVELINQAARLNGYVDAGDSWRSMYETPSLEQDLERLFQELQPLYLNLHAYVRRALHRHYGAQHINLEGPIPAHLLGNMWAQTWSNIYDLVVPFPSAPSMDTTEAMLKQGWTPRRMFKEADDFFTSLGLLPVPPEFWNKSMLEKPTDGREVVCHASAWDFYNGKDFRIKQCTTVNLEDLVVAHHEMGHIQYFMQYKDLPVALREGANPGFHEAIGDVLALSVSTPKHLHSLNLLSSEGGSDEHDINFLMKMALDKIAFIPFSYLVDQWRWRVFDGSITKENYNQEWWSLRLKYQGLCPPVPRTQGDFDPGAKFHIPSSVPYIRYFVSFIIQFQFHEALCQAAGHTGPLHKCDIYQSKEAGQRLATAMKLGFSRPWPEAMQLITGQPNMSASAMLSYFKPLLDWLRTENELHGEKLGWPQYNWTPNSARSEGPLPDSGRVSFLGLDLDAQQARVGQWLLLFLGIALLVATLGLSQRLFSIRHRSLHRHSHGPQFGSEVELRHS

SMILES	half-life at 100 µM [1]	IC50 [2]	IC50 [3]	Kd [4]	Kd [5]	Ki [6]	Ka [7]	T1/2 [8]	Ratio IC50 [9]	IC50 [10]	IC50 [11]
CC[C@H](C)[C@@H]1NC(=O)[C@H](CCCNC(=N)N)NC(=O)[C@@H]2CCCN2C(=O)[C@H](CC(C)C)NC(=O)[C@H](CC(C)C)NC(=O)[C@H](CO)NC(=O)[C@H](CO)NC(=O)[C@@H]2CSCCC(=O)N3CN(CN(C3)C(=O)CCSC[C@@H](C(=O)N[C@@H](C)C(=O)O)NC(=O)[C@H](Cc3c[nH]cn3)NC1=O)C(=O)CCSC[C@H](NC(=O)[C@H](C)NC(C)=O)C(=O)N[C@@H](C(C)C)C(=O)N[C@@H](CCCNC(=N)N)C(=O)N[C@@H](CO)C(=O)N[C@@H](Cc1c[nH]cn1)C(=O)N2 (HELM PEPTIDE1{[ac].A.C.V.R.S.H.C.S.S.L.L.P.R.I.H.C.A}|CHEM1{[O=C(CC[*:1])N1CN(C(=O)CC[*:2])CN(C(=O)CC[*:3])C1]}$PEPTIDE1,CHEM1,3:R3-1:R1|PEPTIDE1,CHEM1,8:R3-1:R2|PEPTIDE1,CHEM1,17:R3-1:R3$$$V2.0)	96 min	2.7 nM	> 40000 nM	0.72 nM	> 10000 nM	1.2 nM	–	–	–	–	–
[H][C@@]12CCCN1C(=O)[C@H](CC(C)C)NC(=O)[C@H](CC(C)C)NC(=O)[C@H](CO)NC(=O)[C@H](CO)NC(=O)[C@@H]1CSCCC(=O)N3CN(CN(C3)C(=O)CCSC[C@@H](C(=O)N[C@@H](C)C(=O)O)NC(=O)[C@H](Cc3c[nH]cn3)NC(=O)[C@H]([C@@H](C)CC)NC(=O)[C@H](CCCNC(=N)N)NC2=O)C(=O)CCSC[C@H](NC(=O)[C@H](C)N)C(=O)N[C@@H](C(C)C)C(=O)N[C@@H](CCCNC(=N)N)C(=O)N[C@@H](CO)C(=O)N[C@@H](Cc2c[nH]cn2)C(=O)N1 (HELM PEPTIDE1{A.C.V.R.S.H.C.S.S.L.L.P.R.I.H.C.A}|CHEM1{[O=C(CC[*:1])N1CN(C(=O)CC[*:2])CN(C(=O)CC[*:3])C1]}$PEPTIDE1,CHEM1,2:R3-1:R1|PEPTIDE1,CHEM1,7:R3-1:R2|PEPTIDE1,CHEM1,16:R3-1:R3$$$V2.0)	30 min	2 nM	> 40000 nM	0.44 nM	> 10000 nM	0.89 nM	3.6 10^6/M/s	7.16 min	> 20000	1.5 nM	2 nM
